ChEMBL document CHEMBL2203130, “Sulfanylphthalonitrile analogues as selective and potent inhibitors of monoamine oxidase B” (Bioorg Med Chem Lett, 2012)

Experiments:
Homo sapiens [1] = organism: Homo sapiens; test: Selectivity index, ratio of IC50 for human recombinant MAOA to IC50 for human recombinant MAOB
Outline: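 Ratio of IC50 for MAO-A to IC50 for MAO-B. Both IC50s from the kynuramine fluorescence assay: MAO-A with 45 µM kynuramine, MAO-B with 30 µM. Each run in triplicate.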

[2] = target: T1, Amine oxidase [flavin-containing] B (Homo sapiens, UniProt P27338); test: Inhibition of human recombinant MAOB expressed in insect cell microsomes using kynuramine as substrate after 20 mins by fluorescence spectrophotometric analysis; set-up: species or system Microsome
T1 sequence (P27338 whole entry): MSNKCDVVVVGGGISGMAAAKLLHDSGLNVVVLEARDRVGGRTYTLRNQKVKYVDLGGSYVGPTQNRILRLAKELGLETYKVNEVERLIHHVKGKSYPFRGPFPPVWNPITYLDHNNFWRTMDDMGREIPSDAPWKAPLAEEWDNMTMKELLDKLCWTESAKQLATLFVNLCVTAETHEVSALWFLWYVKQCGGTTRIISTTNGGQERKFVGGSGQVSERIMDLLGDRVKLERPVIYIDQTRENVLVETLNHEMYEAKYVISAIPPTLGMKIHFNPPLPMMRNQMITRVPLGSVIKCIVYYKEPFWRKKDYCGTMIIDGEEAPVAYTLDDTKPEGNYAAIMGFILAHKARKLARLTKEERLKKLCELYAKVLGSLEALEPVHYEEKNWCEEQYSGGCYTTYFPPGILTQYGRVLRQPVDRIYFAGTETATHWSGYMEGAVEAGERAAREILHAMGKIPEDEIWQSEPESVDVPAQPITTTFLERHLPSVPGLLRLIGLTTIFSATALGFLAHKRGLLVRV

Homo sapiens [3] = organism: Homo sapiens; test: Selectivity index, ratio of Ki for human recombinant MAOA to Ki for human recombinant MAOB
Outline: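 Ki values derived from IC50s by the Cheng–Prusoff equation. MAO-A used [S] 45 µM and Km 16.1 µM; MAO-B used [S] 30 µM and Km 22.7 µM. Index is Ki(MAO-A)/Ki(MAO-B).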

[4] = target: T2, Amine oxidase [flavin-containing] A (Homo sapiens, UniProt P21397); test: Inhibition of human recombinant MAOA expressed in insect cell microsomes using kynuramine as substrate after 20 mins by fluorescence spectrophotometric analysis; set-up: species or system Microsome
T2 sequence (P21397 whole entry): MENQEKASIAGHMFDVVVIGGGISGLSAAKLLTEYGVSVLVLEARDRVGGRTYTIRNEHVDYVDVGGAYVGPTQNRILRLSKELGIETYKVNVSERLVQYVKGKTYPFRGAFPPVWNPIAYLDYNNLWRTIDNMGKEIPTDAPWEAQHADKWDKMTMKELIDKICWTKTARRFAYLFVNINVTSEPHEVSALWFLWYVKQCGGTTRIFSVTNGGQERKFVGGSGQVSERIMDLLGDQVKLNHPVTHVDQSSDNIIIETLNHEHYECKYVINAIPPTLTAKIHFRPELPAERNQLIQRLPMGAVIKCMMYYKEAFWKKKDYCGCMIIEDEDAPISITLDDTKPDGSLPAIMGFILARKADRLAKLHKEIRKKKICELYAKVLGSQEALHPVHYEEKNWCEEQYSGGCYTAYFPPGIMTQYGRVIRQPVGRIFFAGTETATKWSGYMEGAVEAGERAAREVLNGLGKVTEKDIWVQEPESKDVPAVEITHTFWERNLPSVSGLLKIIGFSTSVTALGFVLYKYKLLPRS
Outline: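 Recombinant human MAO-A at 0.0075 mg protein/mL, started with enzyme, in 100 mM potassium phosphate pH 7.4 made isotonic with KCl, 4% DMSO. Inhibitor 0.003–100 µM, kynuramine 45 µM final. 20 min at 37 °C, stopped with NaOH. 4-Hydroxyquinoline read by fluorescence against a calibration curve. IC50 from one-site competition fit, triplicate, mean ± SD.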

[5] = target: T1, Amine oxidase [flavin-containing] B; test: Reversible inhibition of human recombinant MAOB expressed in insect cell microsomes using kynuramine as substrate assessed as residual activity at 100 times IC50 preincubated for 30 mins followed by 100 fold dilution measured after 20 mins by fluorescence spectrophotometric analysis relative to control; set-up: species or system Microsome
Outline: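 Recombinant human MAO-B (0.75 mg/ml) preincubated 30 min at 37 °C with inhibitor at 0, 10 or 100 × IC50 in pH 7.4 isotonic potassium phosphate with 4% DMSO. Diluted 100-fold with kynuramine to 30 µM substrate and 0.0075 mg/mL enzyme. Then 20 min at 37 °C. Residual 4-hydroxyquinoline formation measured by fluorescence, relative to no-inhibitor control. (R)-deprenyl at 10 × IC50 run as comparator.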

[6] = target: T2, Amine oxidase [flavin-containing] A; test: Ratio of compound IC50 to clorgyline IC50 for human recombinant MAOA

| Ratio IC50 (Homo sapiens [1]) | IC50 [2] [µM] | Ratio Ki (Homo sapiens [3]) | IC50 [4] [µM] | Activity [5] [%] | Structure (SMILES) | Ratio IC50 [6] |
| --- | --- | --- | --- | --- | --- | --- |
| 41 | – | – | – | – | N#Cc1ccc(OCc2ccccc2)cc1 | – |
| 38 | 0.531 | 23 | 20.3 | – | N#Cc1ccc(SCc2ccc(Cl)cc2)cc1 | – |
| 27 | 1.58 | 16 | 42.4 | – | N#Cc1ccc(SCc2ccccc2)cc1 | – |
| 8720 | 0.025 | 5330 | 218 | 48 | N#Cc1ccc(SCc2ccc(Br)cc2)cc1C#N | – |
| 3.3 | 11.2 | 2 | 36.9 | – | N#Cc1ccc(Sc2ccccc2)cc1 | – |
| 54 | 0.167 | 33 | 9.02 | – | N#Cc1ccc(SCc2ccccc2)cc1C#N | – |
| 240 | 0.079 | 147 | 19 | – | N#Cc1ccc(Sc2ccc(Br)cc2)cc1C#N | – |
| 3.1 | 0.887 | 1.9 | 2.78 | – | N#Cc1ccc(SC2CCCC2)cc1C#N | – |
| 227 | – | – | – | – | N#Cc1ccc(OCc2ccccc2)cc1C#N | – |
| 1920 | 0.067 | 1180 | 129 | – | COc1ccc(CSc2ccc(C#N)c(C#N)c2)cc1 | – |
| 13 | 0.637 | 8.2 | 8.52 | – | N#Cc1ccc(Sc2ccc(Br)cc2)cc1 | – |
| 6 | 0.242 | 3.7 | 1.45 | – | CC(C)CCSc1ccc(C#N)c(C#N)c1 | – |
| 97 | 0.114 | 59.6 | 11.1 | – | N#Cc1ccc(Sc2ccc(Cl)cc2)cc1C#N | – |
| 27 | 0.223 | 16.3 | 5.96 | – | N#Cc1ccc(SC2CCCCC2)cc1C#N | – |
| 4.3 | 4.28 | 2.6 | 18.2 | – | N#Cc1ccc(Sc2ccc(Cl)cc2)cc1 | – |
| 6.5 | 0.861 | 4 | 5.59 | – | COc1ccc(CSc2ccc(C#N)cc2)cc1 | – |
| 134 | – | – | – | – | N#Cc1ccc(OCc2ccc(Br)cc2)cc1C#N | – |
| 122 | 0.449 | 75 | 54.7 | – | N#Cc1ccc(SCc2ccc(F)cc2)cc1 | – |
| 267 | 0.484 | 163 | 129 | – | N#Cc1ccc(SCc2ccc(Br)cc2)cc1 | – |
| 45 | 0.014 | 27 | 0.623 | – | N#Cc1ccc(SCc2ccc(Cl)cc2)cc1C#N | 240 |
| 58 | 0.124 | 35.5 | 7.19 | – | N#Cc1ccc(SCCc2ccccc2)cc1C#N | – |
| 62 | 0.034 | 38 | 2.1 | – | N#Cc1ccc(SCc2ccc(F)cc2)cc1C#N | – |
| 1.7 | 2.13 | 1 | 3.58 | – | N#Cc1ccc(Sc2ccccc2)cc1C#N | – |
| 30 | 1.81 | 18 | 54.3 | – | N#Cc1ccc(SCCc2ccccc2)cc1 | – |
| 2.1 | 4.77 | 1.3 | 9.87 | – | N#Cc1ccc(SC2CCCCC2)cc1 | – |
